The record followed here is PubChem BioAssay AID624466 (The Scripps Research Institute Molecular Screening Center, 2012).

Screen size: about 360,000 compounds; about 5,400 (1.5%) were called active. The sample holds actives, similar compounds and a random draw of the others, so the mix is not that of the screen.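 Rule for the calls: active = inhibition above a per-plate cutoff, the mean inhibition of test compounds on that plate plus 3 SD (cut at about 49% in these data); inactive = the rest.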

Chain of Trace amine-associated receptor 1 (Homo sapiens) (Q96RJ0 whole entry, looked up): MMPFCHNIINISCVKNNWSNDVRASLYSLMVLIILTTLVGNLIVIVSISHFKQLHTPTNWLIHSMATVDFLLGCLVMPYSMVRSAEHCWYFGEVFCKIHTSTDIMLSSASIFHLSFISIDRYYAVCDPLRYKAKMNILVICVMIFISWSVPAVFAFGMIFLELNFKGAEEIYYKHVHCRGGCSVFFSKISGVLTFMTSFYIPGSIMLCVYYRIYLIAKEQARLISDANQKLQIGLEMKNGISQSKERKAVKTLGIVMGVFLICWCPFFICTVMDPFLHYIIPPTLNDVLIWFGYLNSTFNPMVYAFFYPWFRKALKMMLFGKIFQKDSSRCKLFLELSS

This test addresses Trace amine-associated receptor 1 (Homo sapiens) (UniProt Q96RJ0). Description: blockers of beta-PEA-driven TAAR1 calcium signal – Fluo-8 calcium fluorescence, CHO RD-HGA16 cells, primary screen (AID 624466).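 Note: 0% = DMSO plus EC80 beta-PEA response and 100% = DMSO alone without agonist.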 To be noted: CHO RD-HGA16 TAAR1, Fluo-8 calcium fluorescence, antagonist; at 3 µM; active compounds read high. Summed up: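 System: CHO RD-HGA16 cells bearing hTAAR1. Reagent: EC80 β-phenethylamine stimulus. Schedule: seeding 17-24 h prior, 75-min 37 °C, 30-min RT dye loading. Signal: Fluo-8 intracellular calcium dye fluorescence, real-time kinetic reads. Read-out: % inhibition from peak post-agonist over basal fluorescence ratio. Benchmarks: vehicle wells and EC80 agonist wells. Replicates: n of 1.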
In general, inhibition refers to the drop in the measured response relative to a control, in per cent. Regarding `CCOC(=O)c1c(N)c(C#N)nn1-c1ccccc1C(=O)OC`, the inhibition was 5.89% (inactive).

`Cc1cccn2cc(-c3cccc(S(=O)(=O)N4CCCCC4)c3)nc12`: the inhibition was -29.1% (inactive).

In the case of `C[C@@H]1CN([C@H](C)CO)C(=O)CCCn2cc(nn2)CO[C@H]1CN(C)C(=O)Nc1ccc(N2CCCCC2)cc1`, the inhibition is -12.4% (inactive).

Turning to `C/C(N)=C(/C#N)C(=O)COC(=O)c1cc(-c2ccc(C)cc2)nc2ccccc12`, the inhibition is -4.69% (inactive).

With `Cc1ccc(Sc2ccc(NC(=O)c3ccc(F)cc3)cc2C#N)cc1`, the inhibition is 47.8% (inactive).

On to `CCN1C(=O)C(CC(=O)Nc2cc(C)ccc2C)SC1=Nc1ccc(S(N)(=O)=O)cc1` (configuration not stated), for which the inhibition was 6.51% (inactive).

As for `O=C(O)C1C2C=CC(O2)C1C(=O)NCCc1cccc(Cl)c1` (configuration not stated), the inhibition is 70.5% (active).

As to `CC(=O)C[C@@H](O)CC(=O)[C@H]1OC(=O)CCCCCCc2ccccc21`, the inhibition is 6.02% (inactive).

Consider `O=C(c1ccc(Cl)c(S(=O)(=O)N2CCCCC2)c1)N1CCCCCC1`, for which the inhibition was -4.7% (inactive).

As for `C/C(=N\Nc1ccccc1)c1cccs1`, the inhibition is 8.01% (inactive).

On to `Nc1nc2c(ncn2[C@@H]2O[C@H](C(=O)N[C@H](Cc3ccccc3)C(=O)NCC3CCCCC3)[C@@H](O)[C@H]2O)c(=O)[nH]1`, for which the inhibition is -12.4% (inactive).

Turning to `O=C(Cn1cncn1)N/N=C/c1c2ccccc2cc2ccccc12`, the inhibition is -12.2% (inactive).

In the case of `Cc1ccc(S(=O)(=O)N[C@H](CO)C(C)C)cc1`, the inhibition is -9.25% (inactive).

Turning to `NC(c1ccccc1)c1csc(NC(=O)Nc2cccc(C(F)(F)F)c2)n1` (configuration not stated), the inhibition was 35.6% (inactive).

On to `CC(=O)Nc1ccc(-c2csc(NC(=O)Nc3ccccc3)n2)cc1`, for which the inhibition is 63.2% (active).

As for `Cc1ccc(NC(=O)Nc2cc(-c3ccccc3)nn2C)cc1Cl`, the inhibition is 8.7% (inactive).

For the compound `CCCC(CNC(=O)COC(=O)C1=NNC(=O)CC1)c1ccc(Cl)cc1Cl` (configuration not stated), the inhibition was -3.84% (inactive).

As to `COCCCNC(=O)C1CC(=O)N(c2ccc(C)cc2)C1` (configuration not stated), the inhibition is -3.91% (inactive).

`O=C(NCCCO)c1cc2c([nH]c3ccccc32)c(-c2ccc(F)cc2)n1`: the inhibition is 23.9% (inactive).

On to `COc1ccc2cc(C(=O)NCC3CCCO3)[nH]c2c1` (configuration not stated), for which the inhibition was -16.3% (inactive).

Regarding `O=C(NCC1CCCO1)c1cc2c([nH]c3ccccc32)c(-c2ccc(F)cc2)n1` (configuration not stated), the inhibition is 74.8% (active).

For the compound `CC(=O)Nc1cccc(-c2cc(NC=O)c3ncc(-c4ccc(F)c(Cl)c4)n3c2)c1`, the inhibition was 39% (inactive).

With `Cc1c(C)n2c(SCC(=O)N3CCCC3)nnc2[nH]c1=O`, the inhibition is -9.03% (inactive).

For `CN1CCCCC(NC(=O)C(C)(C)C)C1=O` (configuration not stated), the inhibition was -14% (inactive).

Turning to `Cc1ccc(/C=C/C(=O)Nc2ccc([N+](=O)[O-])c(NC(=O)/C=C/c3ccc(C)o3)c2)o1`, the inhibition is 48.8% (active).

For the compound `Cc1ccc(/C=C/C(=O)Nc2cc(S(=O)(=O)N3CCCCCC3)ccc2OCC(F)(F)F)o1`, the inhibition is -13.9% (inactive).

With `COC(=O)/C=C\C(=O)Nc1cccc([N+](=O)[O-])c1`, the inhibition was -1.13% (inactive).

As to `CC(C(=O)N=Nc1c(O)n(C)c2ccc(Br)cc12)n1cnc2ccccc2c1=O` (configuration not stated), the inhibition was -6.29% (inactive).

Regarding `COCc1[nH]nc2c1C(c1ccccc1)N(c1ccccc1)C2=O` (configuration not stated), the inhibition was -20.8% (inactive).

Turning to `O=[N+]([O-])c1ccc(N2CCNCC2)cc1NCc1cccnc1`, the inhibition is 13.4% (inactive).

For `COC(=O)c1sccc1NC(=O)CCC1CCCC1`, the inhibition is 15.8% (inactive).

Regarding `COC(=O)c1sccc1NC(=O)c1cc(OC)c(OC)c(OC)c1`, the inhibition was 52.3% (active).

Take `COc1ccc(Cc2nnc(NC(=O)c3cc(OC)c(OC)c(OC)c3)s2)cc1OC`: the inhibition was -43.4% (inactive).

On to `CCOC(=O)[C@]12CCC=C1N(Cc1ccco1)C(=O)[C@H](CC(=O)NCc1cccc(C(F)(F)F)c1)C2`, for which the inhibition is -12.7% (inactive).

Consider `O=C(NCCc1c[nH]c2ccccc12)C1CCN(Cc2ccc(Br)cc2)CC1`, for which the inhibition is 2.79% (inactive).

For the compound `Cc1cccc(NC(=O)c2nc[nH]c2C(=O)NCC(=O)OCc2ccccc2)c1`, the inhibition was 64% (active).

For `CC(Oc1ccc2ccccc2c1)C(=O)NNC(=S)NC(=O)c1ccco1` (configuration not stated), the inhibition was 61.9% (active).

For the compound `COc1cc(NS(=O)(=O)c2ccc(N/C=C(\C=O)c3nc4cc(Cl)ccc4o3)cc2)nc(OC)n1`, the inhibition was 16.2% (inactive).

As to `Cc1ccc(-c2noc(CNC(=O)c3ccoc3C)n2)cc1`, the inhibition was -42.9% (inactive).

`C=CC1=CCN(S(=O)(=O)C(C)(C)C)[C@@H]1CCO`: the inhibition is -20.8% (inactive).

As for `O=C(O)CC/C(=C\c1cc2c(cc1Br)OCO2)c1nc2ccccc2s1`, the inhibition was -13.4% (inactive).

In the case of `CC(C)C[C@@H]1COc2cc(N3CCC[C@@H]3CO)ccc2S(=O)(=O)N1`, the inhibition was -24.6% (inactive).

As to `Cn1c(C(=O)NCCN2CCc3ccccc3C2)cc2c(=O)[nH]c3ccccc3c21`, the inhibition was 4.74% (inactive).

Take `O=C1NC[C@H](CCCCN2C[C@H](Cc3ccc(O)cc3)N(CC3CCCCC3)C(=O)C2=O)N(CCc2ccccc2)C1=O`: the inhibition is 7.35% (inactive).

As for `O=C(NCc1cccnc1)c1ccc2nc([C@@H]3O[C@H](CO)[C@H](O)[C@H](O)[C@H]3O)[nH]c2c1`, the inhibition is 1.36% (inactive).

On to `CCN(CC(=O)Nc1c(F)cccc1F)C(=O)Cc1cccs1`, for which the inhibition was -22.6% (inactive).

Consider `Cc1cc(C)c([N+](=O)[O-])cc1-c1ccc(/C=N/NC(=O)c2nonc2N)o1`, for which the inhibition is 52% (active).

For the compound `O=C(NCCC1=CCCCC1)c1ccc(-n2cncn2)cc1`, the inhibition was -0.95% (inactive).

For `CCOc1ccc(N2CC(C(=O)N/N=C/c3sccc3C)CC2=O)cc1` (configuration not stated), the inhibition is 105% (active).

Turning to `O=C(COC(=O)c1ccc(O)cc1O)NC(=O)c1ccccc1`, the inhibition was -0.49% (inactive).

Consider `Cn1c(=O)n(C)c(=O)n(CC(=O)N2CCCCC2)c1=O`, for which the inhibition is -10.7% (inactive).

For `O=C(Nc1ccc(S(=O)(=O)N2CCCCCC2)cc1)c1c(F)cccc1F`, the inhibition is -11.6% (inactive).

Regarding `CC(C)(C)Nc1c(N)c(=O)oc2ccccc12`, the inhibition is 15% (inactive).

In the case of `CC(=O)N1CCCc2cc(S(=O)(=O)N3CCCC(C(=O)N4CCN(c5cccc(Cl)c5)CC4)C3)ccc21` (configuration not stated), the inhibition is 83.6% (active).

Consider `C[C@@H]1CN([C@H](C)CO)S(=O)(=O)c2ccc(C#C[C@@H](C)O)cc2O[C@@H]1CN(C)Cc1ccc(-c2ccccc2)cc1`, for which the inhibition is -12.7% (inactive).

For the compound `CN(C)S(=O)(=O)c1cccc(NC(=O)COC(=O)C2(c3ccccc3F)CCCC2)c1`, the inhibition is 62.5% (active).

In the case of `CCOc1ccc(N(CC(=O)OC)S(=O)(=O)c2c(C)noc2C)cc1`, the inhibition was 1.95% (inactive).

With `Fc1ccccc1/C=N/Nc1cc(N2CCCCC2)ncn1`, the inhibition was -0.85% (inactive).

Consider `COc1ccccc1-c1cc(NC(C)=O)c2ncc(-c3ccc(F)cc3)n2c1`, for which the inhibition was 11% (inactive).

As for `Cc1cccc(N(C(=O)c2csnn2)C(C(=O)NCc2ccccc2)c2ccncc2)c1` (configuration not stated), the inhibition was -12.4% (inactive).

With `O=C(NCc1cccc(Cl)c1)C1CCN(c2nnc(N3CCCC3=O)s2)CC1`, the inhibition was 1.44% (inactive).

With `Cc1ccc2nc(SCC(=O)Nc3cccc4ccccc34)nc(=O)n2c1`, the inhibition was -20.9% (inactive).

With `CC(C)CC1C(=O)N(Cc2cn(CC3CCCCC3)nn2)CCS(=O)(=O)N1Cc1ccc(-c2ccc(Cl)cc2)cc1` (configuration not stated), the inhibition was -15.1% (inactive).

Take `Cc1cc(OCc2ccc(C(=O)Nc3ccc(C(=O)O)cc3)o2)ccc1Cl`: the inhibition is 50.2% (active).

Turning to `O=C1C=C(c2ccc(Cl)cc2)C(=O)N1Nc1ccccc1`, the inhibition was 74.6% (active).

`N#C/C(=C/c1ccc(N2CCCCC2)o1)C(=O)NCCc1c[nH]c2ccccc12`: the inhibition was 57.6% (active).

As for `CCOC(=O)CCCNC(=O)COC(=O)c1cc(Br)c(Br)s1`, the inhibition was -4.99% (inactive).

For the compound `Cc1cccc(C)c1NC(=O)C(c1cccc(F)c1)N1CCN(C)CC1` (configuration not stated), the inhibition was -12.4% (inactive).

Regarding `CC(C)CCNc1nc(N2CCCC2)c2c(c1C#N)CCN(C)C2`, the inhibition is -24.7% (inactive).

Consider `Clc1ccc2nc(-c3ccccc3)nc(C(Cl)Cl)c2c1`, for which the inhibition was 2.4% (inactive).

On to `COc1ccc(C(=O)N(C)Cc2ccc(OC)c(OC)c2OC)cc1S(=O)(=O)N1CCOCC1`, for which the inhibition was -9.36% (inactive).

For the compound `COc1ccc(CNC(=O)[C@H](Cc2c[nH]c3ccccc23)NC(C)=O)cc1OC`, the inhibition is -1.22% (inactive).

Consider `Cc1ccc(C(=O)N2CC(=O)Nc3ccccc32)o1`, for which the inhibition is -3.59% (inactive).

`CNC(=O)CSc1nnc(CCc2ccccc2)n1-c1ccccc1`: the inhibition is 10.8% (inactive).

For the compound `CN(CC(=O)O)S(=O)(=O)c1ccc2oc3ccccc3c2c1`, the inhibition was -5.94% (inactive).

As for `CC(=NNC(=O)c1ccc2nc[nH]c2c1)c1ccc(Br)cc1`, the inhibition is 51.9% (active).

Regarding `O=C(COc1ccc(Cl)cc1)NCCSc1ccccc1`, the inhibition is 0.81% (inactive).

In the case of `Cc1ccc2cc(C)c(N3CCC(C)CC3)nc2c1`, the inhibition was -22.1% (inactive).

For `COC(=O)[C@]12CCCCC=C1N(Cc1ccc3c(c1)OCO3)C(=O)[C@H](CC(=O)N1CCOCC1)C2`, the inhibition was 2.33% (inactive).

With `CN(CCO)C(=O)c1nc[nH]c1C(=O)N(C)Cc1ccccc1`, the inhibition is -10.4% (inactive).

As for `CCOC(=O)N(Cc1ccccc1)C1CC1`, the inhibition was 2.44% (inactive).

Regarding `CCCNC(=O)C1(C)CCCN(Cc2c(C)nn(-c3ccccc3)c2C)C1` (configuration not stated), the inhibition is 5.37% (inactive).

On to `COc1ccc(NS(=O)(=O)c2ccc(N3CCOCC3)c(NC(=O)/C=C/C(=O)O)c2)cc1`, for which the inhibition was -2.93% (inactive).

Take `COC(=O)c1ccc2nc(-c3cccc(Br)c3)c(Cc3ccccc3C(F)(F)F)n2c1`: the inhibition was -12.6% (inactive).

`COC(=O)Cc1nnn2c1[C@H](C)[C@H](c1ccccc1[N+](=O)[O-])OCC2`: the inhibition is 51.6% (active).

Take `N/C(=N\c1nc2ccccc2o1)NC(=O)C(Cc1ccccc1)N1C(=O)c2ccccc2C1=O` (configuration not stated): the inhibition is 49% (active).

In the case of `CSCc1ccc(C(=O)Nc2cc(C)cc(C)c2)cc1`, the inhibition was 16.7% (inactive).
